Publication PMC11771645 (Journal of Clinical Pharmacology, 2024)
“Also recorded” adds a separate entry of the source. Where two headings read alike, the source gives them in different places.

Assays:
CYP1A2 = assay: In vitro CYP1A2 induction; assay type: in vitro ADME, human
[1] = patients with Friedreich's ataxia; cited from earlier work
Food-effect study = assay type: in vivo, human
CYP2C19 = settings: clinical doses; cited from earlier work
[2] = oral dose, male subjects; cited from earlier work
CYP2C9 = settings: clinical doses; cited from earlier work
[3] = Unbound fraction in plasma; assay type: in vitro ADME; settings: human
CYP3A4 [4] = assay: In vitro CYP3A4 induction; assay type: in vitro ADME, human
CYP3A4 [5] = settings: cited from earlier work
CYP3A4 [6] = settings: cited from earlier work; remark: listed apart in the source
CYP3A4 [7] = biological target: CYP3A4 (Homo sapiens, UniProt P08684); assay: Reaction phenotyping studies; assay type: in vitro ADME
Sequence of CYP3A4 (Homo sapiens, UniProt P08684) (P08684 whole entry): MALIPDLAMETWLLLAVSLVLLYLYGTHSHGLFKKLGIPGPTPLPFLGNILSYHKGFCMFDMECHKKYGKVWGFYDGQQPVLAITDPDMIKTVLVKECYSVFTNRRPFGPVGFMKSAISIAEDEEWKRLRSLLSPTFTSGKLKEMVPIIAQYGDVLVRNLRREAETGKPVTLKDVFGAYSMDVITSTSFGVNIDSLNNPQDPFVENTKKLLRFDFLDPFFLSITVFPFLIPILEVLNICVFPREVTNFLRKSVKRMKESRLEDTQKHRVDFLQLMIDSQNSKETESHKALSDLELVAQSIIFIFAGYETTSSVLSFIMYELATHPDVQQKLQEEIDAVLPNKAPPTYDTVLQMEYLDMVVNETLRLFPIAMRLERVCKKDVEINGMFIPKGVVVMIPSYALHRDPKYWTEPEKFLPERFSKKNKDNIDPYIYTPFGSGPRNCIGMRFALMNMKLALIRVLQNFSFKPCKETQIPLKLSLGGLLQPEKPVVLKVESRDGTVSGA

[8] = system: breast cancer resistance protein (BCRP); settings: clinical doses; cited from earlier work
[9] = Phase 2 Friedreich's ataxia study, observed PK; assay type: in vivo; settings: human, plasma, oral, geometric mean; for AUC: AUC0‐8 h
In short: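 Phase 2 study in patients with Friedreich's ataxia, with repeated oral dosing of the test compound at 200 mg or 400 mg TID. Observed plasma Cmax and AUC0-8 h were summarised as geometric means on Day 1 and Day 91. These observed data served to verify the PBPK model, with simulated exposures judged accurate if within 1.5-fold of observed.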

[10] = Clinical PK in healthy volunteer studies; assay type: in vivo, human
[11] = 400 mg vatiquinone with 200 mg itraconazole
[12] = Observed, Vatiquinone + Itraconazole (5 days TID, 200 mg)
[13] = in the presence of itraconazole
[14] = 400 mg vatiquinone with 600 mg rifampicin
[15] = Observed, Vatiquinone + Rifampicin (14 days TID, 600 mg)

For CC(C)=CCC/C(C)=C/CC/C(C)=C/CC[C@@](C)(O)CCC1=C(C)C(=O)C(C)=C(C)C1=O [Vatiquinone, alpha‐tocotrienol quinone], the “CYP1A2 Indmax” value (CYP1A2; In vitro study) was 2.61, the “CYP1A2 Indmax” value (CYP1A2; Scaled using omeprazole data) was 1.04 and the EC50 (CYP1A2; human) was 1800 nM. The CYP1A2 induction potential (CYP1A2; in vitro data) was “borderline potential inducer”, the tolerability [1] was “well tolerated with no dose‐limiting toxicities” and the “AUC, low‐fat meals compared with fasted” value (Food-effect study) was 8 fold. For the same compound, the “effect of vatiquinone on CYP2C19 substrate (omeprazole) exposure” value (CYP2C19) was “did not have a significant impact; also recorded: lack of a clinically relevant effect”, the mean cumulative recovery [2] was 92.9% and the “recovery of unchanged vatiquinone in feces” value [2] was 6.77 % of dose. The “effect of vatiquinone on CYP2C9 substrate (tolbutamide) exposure” value (CYP2C9) was “did not have a significant impact; also recorded: lack of a clinically relevant effect”, the fraction unbound [3] was 0.022 and the “CYP3A4 Indmax” value (CYP3A4 [4]; Scaled using rifampicin data) was 4.26. For the same compound, the EC50 (CYP3A4 [4]; human) was 3700 nM, the CYP3A4 induction potential (CYP3A4 [4]; in vitro data) was “borderline potential inducer” and the “increase in vatiquinone AUC0‐inf” value (CYP3A4 [5]; [11]) was roughly 2.9 fold. For the same compound, the “increase in vatiquinone Cmax” value (CYP3A4 [5]; [11]) was “approximately 3.5 fold”, the “AUC0‐inf, geometric mean” value (CYP3A4 [5]; [12]) was 11,300 h•ng/mL and the “Cmax, geometric mean” value (CYP3A4 [5]; [12]) was 3430 ng/mL. The “increase in vatiquinone AUC0‐inf” value (CYP3A4 [5]; [13]) was roughly 188%, the “increase in vatiquinone Cmax” value (CYP3A4 [5]; [13]) was “approximately 245%” and the “decrease in vatiquinone AUC0‐inf” value (CYP3A4 [6]; [14]) was roughly 46%. The “decrease in vatiquinone Cmax” value (CYP3A4 [6]; [14]) was “approximately 36%”, the “AUC0‐inf, geometric mean” value (CYP3A4 [6]; [15]) was 1830 ng·h/mL and the “Cmax, geometric mean” value (CYP3A4 [6]; [15]) was 619 ng/mL. The “enzyme mediating vatiquinone metabolism” value (CYP3A4 [7]) was “mainly mediated by CYP3A4”, the “effect of vatiquinone on BCRP substrate (rosuvastatin) exposure” value [8] was “did not have a significant impact; also recorded: lack of a clinically relevant effect” and the AUC ([9]; 200 mg, 200 mg TID, Day 1, patients with Friedreich's ataxia) was 1030 ng·h/mL. It also gave an AUC ([9]; 200 mg, 200 mg TID, Day 91) of 1950 ng·h/mL, a Cmax ([9]; 200 mg, 200 mg TID, Day 1) of 466 ng/mL and a Cmax ([9]; 200 mg, 200 mg TID, Day 91) of 689 ng/mL. It also gave an AUC ([9]; 400 mg, 400 mg TID, Day 1, patients with Friedreich's ataxia) of 2430 ng·h/mL, an AUC ([9]; 400 mg, 400 mg TID, Day 91) of 3490 ng·h/mL and a Cmax ([9]; 400 mg, 400 mg TID, Day 1) of 1020 ng/mL. It also gave a Cmax ([9]; 400 mg, 400 mg TID, Day 91) of 905 ng/mL, a ka ([10]; Clinical study) of 1.27 h⁻¹ and a tlag ([10]; Clinical study) of 3.67 h. The “CL/F (apparent oral clearance)” value ([10]; healthy volunteer studies, from AUC0-inf in the absence of itraconazole) was 94.3 L/h and the half-life ([10]; human, in vivo, oral) was roughly 9 h.
